MsrA act – activates bovine MsrA enzyme. purified bovine MsrA, absorbance read-out. AID 602163. hit rate 0.3% among 360,000. activation, % at 10.6 µM; in the data active = activation above about 7.5%;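 note: 0% = vehicle and 100% = reference activator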
proCasp7 act – counter-screen: procaspase-7 (human) activation; recombinant procaspase-7, Ac-DEVD-pNA absorbance 405 nm; D23A/D198A/D206A triple mutant, cannot self-cleave; scale: DMSO 0, 5 µM enzyme 100; activation, % at 8.5 µM; hit rate 0.093% among 330,000; AID 463210;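 active = percent activation above the screen-wide mean plus 3 SD, cut at about 25% in these data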
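Replicates: singlicate. Assay system: Procaspase-7 triple mutant (PC-7 D3A). Signal: 405 nm absorbance of p-nitroaniline. Times: 1 h preincubation, 2 h reaction. Buffer or medium: Zinc-free HEPES pH 7.4 with 300 mM NaCl, 0.01% Triton X-100. Also added: DEVD-pNA substrate. Benchmarks: DMSO wells as 0%, DMSO with 5 µM added PC-7 as 100%.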
MsrA inhibitor – inhibitors of bovine MsrA. purified bovine MsrA, absorbance read-out. inhibition, % at 15.5 µM. hit rate 0.75% among 360,000. AID 651718;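 note: 0% = vehicle wells with enzyme and 100% = reference inhibitor wells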
procasp3 activ – activators of human procaspase-3 | P42574 | recombinant procaspase-3 D3A, Ac-DEVD-pNA absorbance 405 nm | activation, % at 8.5 µM | hit rate 0.11% among 330,000 | AID 463141;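 active = activation above the mean of all tested compounds plus 3 SD, cut at about 21% in these data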;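 note: 0% = DMSO alone and 100% = DMSO wells spiked with extra 5 µM PC-3 D3A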
Target sequence (P42574 whole entry D9A/D28A/D175A): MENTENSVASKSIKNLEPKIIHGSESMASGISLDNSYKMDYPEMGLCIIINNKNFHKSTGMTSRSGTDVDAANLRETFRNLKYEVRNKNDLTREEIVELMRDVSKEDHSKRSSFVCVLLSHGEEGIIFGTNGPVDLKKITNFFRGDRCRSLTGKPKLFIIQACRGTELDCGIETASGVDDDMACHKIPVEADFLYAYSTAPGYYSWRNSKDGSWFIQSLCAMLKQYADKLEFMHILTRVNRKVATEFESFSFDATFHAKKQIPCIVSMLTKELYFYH
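assay system = Procaspase-3 D3A mutant | signal = absorbance at 405 nm, 0 and 120 min | times = 1 h preincubation plus 2 h reaction at 25 °C | repeats = single replicate | read-out = % activation between DMSO and enzyme-spiked controls | medium = Zinc-free HEPES saline buffer with Triton X-100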
MsrA conf – bovine MsrA inhibition, confirmed; shares compounds with MsrA inhibitor; inhibition, % at 15.5 µM; hit rate 41% among 2,300; purified bovine MsrA, absorbance read-out;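 note: coupled to thioredoxin reductase with NADPH and selenocystamine and DMSO as substrate; 0% = vehicle only and 100% = full effect of reference inhibitor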
Active calls of the source: *. A selection: hits, their analogues and other compounds. The true share with any hit is near 1.2%. Cut-off read from the data, not from the text of the source, unless noted: active = inhibition above about 4.5%; inactive = the rest.

How did CCOC(=O)C1=C(C)NC(C)=C(C(=O)OCC)C1C(=O)OCC(=O)NC do in these assays?
MsrA act: -5; proCasp7 act: 6; MsrA inhibitor: 11*; procasp3 activ: 5; MsrA conf: 4

How did CCCn1cc(C(=O)Nc2ccc(Oc3cccnc3)cc2)c2ccccc21 do in these assays?
MsrA inhibitor: 1

Results for Cc1ccccc1C(=O)N[C@H](C(=O)N1CCC[C@H]1C(=O)NCc1ccccc1)c1ccccc1 ?
MsrA inhibitor: -2

What do the screens show for `CSc1ccc(/C=N/n2nnnc2N)cc1`?
MsrA act: -5; proCasp7 act: -4; MsrA inhibitor: 5.3*; procasp3 activ: 7; MsrA conf: 5.2*

What do the screens show for `CC(C)c1ccc(S(=O)(=O)/N=C2\C=C(NS(=O)(=O)c3ccccc3)C(=O)c3ccccc32)cc1`?
MsrA act: -1; proCasp7 act: -8; MsrA inhibitor: 2; procasp3 activ: -10

What do the screens show for `Cc1ccc(NC(=O)c2cc(=O)[nH]c3ccc(S(=O)(=O)N4CCOCC4)cc23)cc1`?
MsrA act: -2; proCasp7 act: -3; MsrA inhibitor: 0; procasp3 activ: 1

Results for NC(=O)c1c(N)[nH]c(C(=O)c2ccccc2)c1-c1ccccc1Cl ?
MsrA inhibitor: 1

How did CC(=O)Nc1ccc(C=NNc2ccc(S(=O)(=O)Nc3ccccc3C(=O)O)cc2[N+](=O)[O-])cc1 do in these assays?
MsrA act: -7; proCasp7 act: 2; MsrA inhibitor: 6.0*; procasp3 activ: 4; MsrA conf: 4.9*

How did COC(=O)c1cc2c(-c3ccccc3)cc3ccccn3c-2c1C(=O)OC do in these assays?
MsrA act: -11; proCasp7 act: -4; MsrA inhibitor: 1; procasp3 activ: -11

Results for CC(C)(C)S(=O)N1C[C@@H]2CC(=O)C=C2[C@H]1CCO (stereo not given in full) ?
MsrA inhibitor: 1

What do the screens show for `CCN(CC)c1ccc(/C=N/NC(=O)CNC(=O)c2ccccn2)cc1`?
MsrA act: -7; proCasp7 act: -8; MsrA inhibitor: 6.0*; procasp3 activ: 4; MsrA conf: 3

What do the screens show for `COc1cc(/C=N/NC(=O)c2cccnc2)cc(Br)c1O`?
MsrA act: -10; proCasp7 act: -6; MsrA inhibitor: 4.7*; procasp3 activ: -2; MsrA conf: 4

Results for CCOc1cc(/C=N/NC(=O)COc2ccccc2C)ccc1OC(=O)c1cccs1 ?
MsrA act: -9; proCasp7 act: 10; MsrA inhibitor: 0; procasp3 activ: 7

How did CCc1noc(C)c1C(=O)Nc1nc(-c2cc(C)ccc2C)c(C)s1 do in these assays?
MsrA act: -15; proCasp7 act: 0; MsrA inhibitor: 18*; procasp3 activ: 2; MsrA conf: 21*

What do the screens show for `Cc1ccc(/C=N/Nc2nncc(-c3ccccc3)n2)o1`?
MsrA act: -18; proCasp7 act: -3; MsrA inhibitor: 5.8*; procasp3 activ: 10; MsrA conf: 5.4*

How did CSc1cccc(NC(=S)NN/C(=N/S(=O)(=O)c2ccccc2)N2CCCC2)c1 do in these assays?
MsrA inhibitor: 0

What do the screens show for `C/C(=N\N=C1\NC(=O)CC(C(=O)O)S1)c1cccs1` (stereo not given)?
MsrA act: -8; proCasp7 act: 12; MsrA inhibitor: 5.0*; procasp3 activ: 4; MsrA conf: 3

What do the screens show for `CC(C)(C)OC(=O)N1CCC[C@@H]1C(=O)N1CCC[C@@H]1C(=O)NCc1ccccc1`?
MsrA inhibitor: 0

What do the screens show for `Oc1ccc(/C=N/NC(=S)Nc2cccnc2)cc1O`?
MsrA act: -9; proCasp7 act: -28; MsrA inhibitor: 4; procasp3 activ: -14

How did COc1ccc(N2C(=O)c3n[nH]c(C(C)C)c3C2c2ccc(C)cc2)cc1 (stereo not given) do in these assays?
MsrA inhibitor: 0

How did CC1(C)Cc2c(sc(NC(=O)c3ccco3)c2C(=O)O)CO1 do in these assays?
MsrA act: -3; proCasp7 act: 4; MsrA inhibitor: 4.7*; procasp3 activ: 7; MsrA conf: 3

What do the screens show for `CC(C)C[C@H](NC(=O)C1CC1)C(=O)N1CCC[C@H]1C(=O)NCc1ccccc1`?
MsrA inhibitor: -1

What do the screens show for `O=C(O)CCCC(=O)Nc1ccc(N=Nc2ccccc2)cc1`?
MsrA act: 0; proCasp7 act: -12; MsrA inhibitor: 6.6*; procasp3 activ: 14; MsrA conf: 3
